Screening data: PubChem BioAssay, several laboratories
Rows were chosen to be rich in hits. Some 4% of all compounds tested hit in one or more screens of this group.
TAAR1 ag – human TAAR1 agonism | CHO RD-HGA16 TAAR1, Fluo-8 calcium fluorescence; vehicle wells 0%, saturating PEA agonist 100% | activation, % at 3 µM | 0.99% of 360,000 active;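 active = activation above the mean activation of all test compounds in the run plus 3 SD, cut at about 38% in these data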
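System: CHO RD-HGA16 cells carrying human TAAR1 plus Gα16; Incubation: 17-24 h seeding, 75 min 37 °C dye, 30 min RT; Measured by: Fluo-8 fluorescence, 5 s baseline then 140 s kinetic read; Control set: DMSO and PEA EC100; Replication: single well for each compound.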
TAAR1 antag – antagonists of human TAAR1; Q96RJ0; CHO RD-HGA16 TAAR1, Fluo-8 calcium fluorescence, antagonist; inhibition, % at 3 µM; 1.5% of 360,000 active; AID 624466;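 active = inhibition above a per-plate cutoff, the mean inhibition of test compounds on that plate plus 3 SD, cut at about 49% in these data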;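 note: 0% = DMSO plus EC80 beta-PEA response and 100% = DMSO alone without agonist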
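Material: CHO RD-HGA16 cells bearing hTAAR1; compound dosing: one-point dosing, 3 µM nominal final; schedule: dye loading 75 min at 37 °C, then 30 min room temperature; measured by: calcium fluorescence with Fluo-8; control set: vehicle and agonist controls; replication: n of 1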
CHO parental Ca – signal in parental CHO cells, OX1R antagonist counter-screen; parental CHO-K1, ATP-induced calcium, Fluo-8 fluorescence; inhibition, % at 5.6 µM; 0.63% of 330,000 active;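 active = inhibition above that plate's mean sample inhibition plus 3 SD, cut at about 26% in these data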;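 note: 0% = ATP-challenged DMSO wells and 100% = DMSO wells without ATP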
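material = parental CHO cells | also added = ATP as calcium-mobilizing challenge | dosing = single point at 5.6 µM | detection = intracellular calcium via Fluo-8 no-wash fluorescent dye | read-out = % inhibition | benchmarks = low control ATP plus DMSO, high control DMSO only | repeats = one well per compound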
NTR1 ag – activates human neurotensin receptor 1 | P30989 | NTR1-U2OS beta-arrestin-GFP spot imaging, agonist mode | activation, % at 20 µM | 0.17% of 330,000 active | AID 493036;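 active = activation at or above 40% of the spot to cytoplasm intensity ratio, with at least 20 cells analyzed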;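 note: 0% = DMSO without peptide and 100% = 100 nM NTR1 peptide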
Target sequence (P30989 whole entry, looked up): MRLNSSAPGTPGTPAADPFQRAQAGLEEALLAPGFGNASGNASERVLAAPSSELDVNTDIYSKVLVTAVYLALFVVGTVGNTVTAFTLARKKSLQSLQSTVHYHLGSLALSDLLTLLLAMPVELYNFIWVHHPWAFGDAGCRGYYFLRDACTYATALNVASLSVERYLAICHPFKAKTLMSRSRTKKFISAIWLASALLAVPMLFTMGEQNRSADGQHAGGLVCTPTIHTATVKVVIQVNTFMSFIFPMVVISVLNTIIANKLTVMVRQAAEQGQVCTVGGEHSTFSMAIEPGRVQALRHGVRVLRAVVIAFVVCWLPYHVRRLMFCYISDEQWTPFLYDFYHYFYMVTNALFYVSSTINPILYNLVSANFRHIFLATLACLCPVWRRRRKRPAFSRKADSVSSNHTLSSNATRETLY
OX1R antag-1 – human HCRTR1 antagonism. CHO/OX1R cells, Fluo-8 calcium fluorescence, orexin A. inhibition, % at 5 µM. 0.43% of 330,000 active;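 active = inhibition above its plate's threshold, mean inhibition of all tested compounds on the plate plus 3 SD, cut at about 37% in these data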;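 note: 0% = orexin A challenge wells and 100% = SB-334867-A antagonist wells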
OX1R antag-2 – antagonists of human orexin 1 receptor (OX1R) | inhibition, % at 6.6 µM | 1.8% of 330,000 active | OX1R-expressing cells, FRET antagonist read-out | O43613; in the data active = inhibition mostly above about 38%, no sharp cut-off; inactive = mostly below about 40%;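 note: 0% = agonist challenge alone and 100% = reference antagonist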
OX1R HTRF confirm – OX1R (human) antagonism, HTRF confirmed. shares compounds with OX1R antag-2. OX1R-expressing cells, HTRF antagonist assay. inhibition, % at 6.6 µM. 49% of 1,800 active. AID 492964; in the data active = inhibition above about 55%;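 note: CHO cells expressing OX1R stimulated with orexin A at about EC80; 0% = agonist challenge alone and 100% = reference antagonist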
CHO-K1 HTRF cnt – counter-screen: parental CHO-K1 HTRF response; shares compounds with OX1R antag-2; parental CHO-K1 cells, HTRF counterscreen; inhibition, % at 6.6 µM; 48% of 1,800 active; AID 493232; in the data active = inhibition above about 17%;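 note: 0% = agonist challenge with vehicle and 100% = vehicle alone without agonist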
An asterisk follows results filed as active; . = not tested or not shown.

SMILES | TAAR1 ag | TAAR1 antag | CHO parental Ca | NTR1 ag | OX1R antag-1 | OX1R antag-2 | OX1R HTRF confirm | CHO-K1 HTRF cnt
c1ccc(Cc2cnc(N3CCN(Cc4ccc5c(c4)OCCO5)CC3)nc2)cc1 | -1 | -29 | . | . | . | . | . | .
NC(=O)c1ccccc1NC(=O)c1cc(S(=O)(=O)N2CCCCC2)ccc1N1CCOCC1 | 12 | 7 | -12 | -1 | -2 | -3 | . | .
CCn1c2ccccc2c2cc(NC(=O)c3cc(OC)c(OC)c(OC)c3)ccc21 | -3 | 14 | -12 | 2 | 3 | 17 | . | .
CCOC(=O)C1=CC[C@@H](c2ccco2)N(S(=O)(=O)c2ccc(C)cc2)[C@H]1C(=O)OCC | 2 | -8 | -27 | -1 | -23 | 9 | . | .
CCN1C(=O)/C(=C/c2cc(C)n(C)c2C)SC1=Nc1ccc(OC)cc1 | 8 | 2 | -21 | 28 | -46 | 127* | 26 | 16
NC(=O)C1CCN(C2=C(NS(=O)(=O)c3ccccc3)C(=O)c3ccccc3C2=O)CC1 | 14 | 10 | -6 | -1 | -18 | 129* | 59* | 76*
COc1cc(/C=C2\OC(=O)c3c(OC)cccc32)ccc1O | 12 | 10 | 0 | 1 | -14 | 79* | 58* | 13
O=C(Nc1ccc(Cl)cn1)c1ccc2ccccc2n1 | 12 | 3 | -5 | 1 | -8 | 7 | . | .
COC(=O)C1(S(=O)(=O)c2cccc3nsnc23)CC1 | 3 | -9 | -13 | -1 | -21 | 106* | 35 | 36*
c1ccc(CCn2c(SCc3ccccc3)nnc2-c2ccncc2)cc1 | 10 | -8 | -22 | 0 | -33 | 101* | 15 | -3
COC(=O)c1cn(CCOc2ccc(C)cc2)c2ccccc12 | 5 | 1 | -19 | 1 | -25 | 8 | . | .
Nc1[nH]c(C(=O)c2ccccc2)c(-c2ccccc2Br)c1C(=O)NCc1ccc(-c2ccccc2)cc1 | 1 | -14 | . | . | . | . | . | .
COc1ccccc1-c1cc(NC=O)c2ncc(-c3cccc(C(F)(F)F)c3)n2c1 | 5 | 24 | . | . | . | . | . | .
S=c1[nH]nc(Cc2sc(-c3ccccc3)nc2-c2ccccc2)o1 | -1 | 1 | -8 | 0 | -5 | 78* | 50 | 22*
Cc1[nH]c2ccccc2c1/C=C/c1nc2ccccc2c(=O)[nH]1 | 4 | -4 | 3 | 17 | -25 | 87* | 75* | 12
O=C(NCc1cccc(C(F)(F)F)c1)c1cc(Cl)ccc1Cl | 0 | 18 | -16 | 0 | -23 | 10 | . | .
c1cncc(-c2nc(NCC3COc4ccccc4O3)c3ccccc3n2)c1 (stereo not drawn) | 14 | 54* | -24 | 9 | 21 | 95* | 56* | 13
Cc1csc(NC(=O)CCc2nc3ccccc3s2)n1 | 3 | -8 | -30 | -1 | -16 | 30 | . | .
COc1ccc(CNc2nc(SCC(=O)NCc3ccco3)nc3ccccc23)cc1 | 3 | -16 | -2 | 1 | 7 | 79* | 24 | 1
COc1ccc(-n2nc([N+](=O)[O-])c(=NCc3ccco3)n2O)cc1 | 8 | 4 | 7 | -1 | 1 | 43 | . | .
COc1ccc2c(c1)O/C(=C\c1sccc1C)C2=O | -1 | 6 | -19 | 5 | -12 | 81* | 25 | -5
Cc1ccc2c(ccn3cc4c(c(=O)n(C)c(=O)n4C)c23)c1 | -2 | -20 | -17 | 5 | -2 | 86* | 88* | 6
CCC(=O)OCCNc1cc(Sc2nccn2C)c2nonc2c1[N+](=O)[O-] | -1 | 24 | 30 | . | 34 | 122* | 63* | 90*
O=C(NN1C(=O)c2ccc(-c3ccc4c(c3)C(=O)N(NC(=O)c3cccnc3)C4=O)cc2C1=O)c1cccnc1 | 7 | 7 | -9 | 0 | -9 | 92* | 39 | 33*
O=C(NCc1cccnc1)c1ccc(Cl)cc1[N+](=O)[O-] | 6 | -3 | -21 | 1 | -16 | 77* | 41 | 33*
SMILES | TAAR1 ag | TAAR1 antag | CHO parental Ca | NTR1 ag | OX1R antag-1 | OX1R antag-2 | OX1R HTRF confirm | CHO-K1 HTRF cnt
Cc1ccc(C)c(N(CC(=O)NC(C)(C)C)C(=O)CNC(=O)c2cccs2)c1 | 7 | 2 | -15 | 0 | -26 | 115* | 14 | 3
OC(COc1ccccc1)Cn1c2ccccc2c2ccccc21 (stereo not drawn) | 8 | -19 | -4 | 32 | -7 | 11 | . | .
O=C(Nc1ccc2nc(-c3ccccc3)oc2c1)c1ccco1 | 9 | 12 | -2 | -6 | 12 | 94* | 85* | 12
COc1ccc(/C=C2\Oc3ccccc3C2=O)cc1 | 13 | 0 | -10 | 0 | 1 | 22 | . | .
CCc1cc[n+](C2=C([O-])c3ccccc3C(=O)/C2=N\S(=O)(=O)c2cccs2)cc1 | 3 | -7 | -12 | 0 | -17 | 149* | 56* | 80*
O=[N+]([O-])c1cccc(/C=N/n2cnnc2)c1 | 0 | -17 | 0 | 0 | -5 | 77* | 26 | 31*
Cc1ccccc1C(=O)N1CCC(n2nccc2NC(=O)CCOc2ccccc2)CC1 | 8 | 0 | -13 | 0 | -25 | 2 | . | .
COc1ccc(C(=O)NCCNc2nc3c(C)cccc3cc2C#N)cc1OC | 10 | 0 | -6 | -2 | 18 | 90* | 87* | 8
CCn1cc(CN(C)C(=O)/C=C/c2ccc([N+](=O)[O-])cc2)c(C)n1 | 4 | -12 | -3 | 0 | 0 | 92* | 35 | 35*
Cc1ccccc1C(=O)N1CCC[C@@H]1C(=O)N1CCC[C@H]1C(=O)NCc1ccncc1 | 0 | -17 | . | . | . | . | . | .
CCCN1C(=O)N(c2cccc(C)c2)C(C)(O)CC1(C)C (stereo not drawn) | 3 | -26 | -19 | 0 | 24 | 5 | . | .
Cc1ccc(-c2nnnn2-c2ccccc2C(=O)O)cc1 | 2 | 2 | 8 | 0 | -4 | 7 | . | .
N#CCC(=O)Nc1ccc(C(=O)OCC(=O)NNC(=O)c2ccc(Cl)cc2)cc1 | 2 | 7 | -4 | 1 | 1 | 7 | . | .
O=C(Nc1cc([N+](=O)[O-])ccc1Cl)C(Sc1ccccc1)c1ccccc1 (stereo not drawn) | 0 | 22 | -11 | 5 | -18 | 16 | . | .
O=C(O)CN1C(=O)/C(=C\c2cn(CC(=O)N3CCOCC3)c3ccccc23)SC1=S | 14 | -4 | 4 | 0 | 7 | 100* | 43 | 49*
O=C(N/N=C/c1ccc2cccc(OCc3ccccc3)c2n1)c1ccc(Cl)cc1 | 10 | 19 | -15 | 4 | -2 | 79* | 37 | -2
